48 compounds from ChEMBL document CHEMBL1122773 (1984) can be followed below.

Each structure is given as a SMILES string. ≈ marks a conversion by molar mass, not a printed value. Bounds are passed on as bounds.

As a reminder, the MIC is the smallest concentration in the dilution series that meets the test's criterion for growth inhibition. Lower therefore signals greater potency.

This assay relates to Staphylococcus aureus. Kind of assay: In vitro antibacterial activity for minimum inhibition concentration (MIC) required to inhibit growth of Staphylococcus aureus. The assay is classed as functional. An outline of the steps: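 Broth microdilution in brain/heart infusion broth, inoculated with a standardized suspension to a final 10^5 viable cells/mL. Incubation 20 h at 37 °C. MIC read as the lowest concentration preventing visible growth.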

`CSC1OC(C(NC(=O)[C@@H]2NCCC[C@@H]2C)C(C)Cl)C(O)C(O)C1O` (stereo partly drawn) returned an MIC of 25 µg/mL (≈ 63 µM).

In turn, `CSC1OC(C(NC(=O)[C@@H]2CCN2)C(C)Cl)C(O)C(O)C1O` (stereo partly drawn) gave an MIC of 25 µg/mL (≈ 70.5 µM).

Compound `CSC1OC(C(NC(=O)c2ccccn2)C(C)Cl)C(O)C(O)C1O` (stereo not drawn) registered an MIC of 62.5 µg/mL (≈ 166 µM).

In turn, `CSC1OC(C(NC(=O)c2cccc(C)n2)C(C)Cl)C(O)C(O)C1O` (stereo not drawn) displayed an MIC above 25 µg/mL.

Compound `CCCCCC[C@H]1CCN[C@@H](C(=O)NC(C(C)Cl)C2OC(SC)C(O)C(O)C2O)C1` (stereo partly drawn) gave an MIC of 0.5 µg/mL (≈ 1.07 µM).

For `CSC1OC(C(NC(=O)[C@H]2C[C@@H](C(C)(C)C)CCN2)C(C)Cl)C(O)C(O)C1O` (stereo partly drawn), the MIC was above 25 µg/mL.

`CSC1OC(C(NC(=O)[C@H]2CCC[C@@H](C)N2)C(C)Cl)C(O)C(O)C1O` (stereo partly drawn): the MIC was above 25 µg/mL.

In turn, `CCCCCCc1ccnc(C(=O)NC(C(C)Cl)C2OC(SC)C(O)C(O)C2O)c1` (stereo not drawn) displayed an MIC of 50 µg/mL (≈ 108 µM).

`CSC1OC(C(NC(=O)[C@@H]2CCCCN2C)C(C)Cl)C(O)C(O)C1O` (stereo partly drawn) yielded an MIC of 3.9 µg/mL (≈ 9.83 µM).

As for `CC[C@H]1CCN(CCO)[C@@H](C(=O)NC(C(C)Cl)C2OC(SC)C(O)C(O)C2O)C1` (stereo partly drawn), the minimum inhibitory concentration (MIC) was above 160 µg/mL.

Compound `CC[C@@H]1CCN(CCO)[C@H](C(=O)NC(C(C)Cl)C2OC(SC)C(O)C(O)C2O)C1` (stereo partly drawn) had a minimum inhibitory concentration (MIC) of 2.5 µg/mL (≈ 5.49 µM).

`CCCC[C@@H]1CCN[C@H](C(=O)NC(C(C)Cl)C2OC(SC)C(O)C(O)C2O)C1` (stereo partly drawn) gave an MIC of 0.06 µg/mL (≈ 0.137 µM).

With `CC[C@H]1CCN[C@@H](C(=O)N[C@@H]([C@H]2O[C@H](SC)[C@H](O)[C@@H](O)[C@H]2O)[C@H](C)Cl)C1`, the MIC came out at 250 µg/mL (≈ 608 µM).

With `CCCc1ccnc(C(=O)NC(C(C)Cl)C2OC(SC)C(O)C(O)C2O)c1` (stereo not drawn), the MIC was above 100 µg/mL.

In the case of `CC[C@@H]1CCC[C@H](C(=O)NC(C(C)Cl)C2OC(SC)C(O)C(O)C2O)N1` (stereo partly drawn), the MIC was above 25 µg/mL.

`CCCCCC[C@@H]1CCN[C@H](C(=O)NC(C(C)Cl)C2OC(SC)C(O)C(O)C2O)C1` (stereo partly drawn) registered an MIC of 0.03 µg/mL (≈ 0.0642 µM).

As to `CCc1ccnc(C(=O)NC(C(C)Cl)C2OC(SC)C(O)C(O)C2O)c1` (stereo not drawn), the minimum inhibitory concentration (MIC) is 1000 µg/mL (≈ 2470 µM).

As for `CSC1OC(C(NC(=O)[C@@H]2C[C@H](C(C)(C)C)CCN2)C(C)Cl)C(O)C(O)C1O` (stereo partly drawn), the minimum inhibitory concentration (MIC) worked out at 2 µg/mL (≈ 4.56 µM).

The compound `CSC1OC(C(NC(=O)c2ccncc2)C(C)Cl)C(O)C(O)C1O` (stereo not drawn) yielded an MIC above 1000 µg/mL.

The compound `CC[C@@H]1CC[C@H](C(=O)NC(C(C)Cl)C2OC(SC)C(O)C(O)C2O)NC1` (stereo partly drawn) displayed a minimal inhibitory concentration (MIC) of 2.5 µg/mL (≈ 6.08 µM).

Turning to `CCCC[C@@H]1CCN(CCO)[C@H](C(=O)NC(C(C)Cl)C2OC(SC)C(O)C(O)C2O)C1` (stereo partly drawn), the MIC was determined as 0.16 µg/mL (≈ 0.331 µM).

Consider `CSC1OC(C(NC(=O)[C@H]2CCCCN2C)C(C)Cl)C(O)C(O)C1O` (stereo partly drawn), for which the MIC was above 100 µg/mL.

Compound `CSC1OC(C(NC(=O)[C@H]2NCCCC2C)C(C)Cl)C(O)C(O)C1O` (stereo partly drawn) came in with an MIC of 12.5 µg/mL (≈ 31.5 µM).

On to `CSC1OC(C(NC(=O)[C@@H]2CCCCN2)C(C)Cl)C(O)C(O)C1O` (stereo partly drawn), for which the MIC was determined as 3.9 µg/mL (≈ 10.2 µM).

`CS[C@H]1O[C@H](C(NC(=O)C2CCNCC2)C(C)Cl)[C@H](O)[C@H](O)[C@H]1O` (stereo partly drawn) showed an MIC above 80 µg/mL.

In turn, `CSC1OC(C(NC(=O)c2cc(C(C)(C)C)ccn2)C(C)Cl)C(O)C(O)C1O` (stereo not drawn) registered an MIC above 100 µg/mL.

`CCc1cccc(C(=O)NC(C(C)Cl)C2OC(SC)C(O)C(O)C2O)n1` (stereo not drawn) gave an MIC above 25 µg/mL.

As for `CCCC[C@H]1CCN[C@@H](C(=O)NC(C(C)Cl)C2OC(SC)C(O)C(O)C2O)C1` (stereo partly drawn), the MIC amounted to 31.2 µg/mL (≈ 71.1 µM).

`CC[C@@H]1CCN(C)[C@H](C(=O)NC(C(C)Cl)C2OC(SC)C(O)C(O)C2O)C1` (stereo partly drawn) registered a minimum inhibitory concentration (MIC) of 0.2 µg/mL (≈ 0.471 µM).

With `CSC1OC(C(NC(=O)c2cccnc2)C(C)Cl)C(O)C(O)C1O` (stereo not drawn), the MIC was above 100 µg/mL.

Turning to `CCC[C@@H]1CCN[C@H](C(=O)NC(C(C)Cl)C2OC(SC)C(O)C(O)C2O)C1` (stereo partly drawn), it took 0.5 µg/mL (≈ 1.18 µM) to inhibit growth (MIC).

The compound `CSC1OC(C(NC(=O)[C@@H]2CCCCCN2)C(C)Cl)C(O)C(O)C1O` (stereo partly drawn) had an MIC of 1.56 µg/mL (≈ 3.93 µM).

Take `CSC1OC(C(NC(=O)[C@H]2CCCCN2)C(C)Cl)C(O)C(O)C1O` (stereo partly drawn): the lowest concentration to inhibit growth (MIC) was 25 µg/mL (≈ 65.3 µM).

The compound `CSC1OC(C(NC(=O)c2ncccc2C)C(C)Cl)C(O)C(O)C1O` (stereo not drawn) yielded a minimal inhibitory concentration (MIC) above 100 µg/mL.

Compound `CCc1ccc(C(=O)NC(C(C)Cl)C2OC(SC)C(O)C(O)C2O)nc1` (stereo not drawn) displayed a minimal inhibitory concentration (MIC) of 62.5 µg/mL (≈ 154 µM).

Compound `CSC1OC(C(NC(=O)[C@H]2CC3CCN2CC3)C(C)Cl)C(O)C(O)C1O` (stereo partly drawn) came in with a minimal inhibitory concentration (MIC) of 50 µg/mL (≈ 122 µM).

In turn, `CSC1OC(C(NC(=O)[C@H]2CCCNC2)C(C)Cl)C(O)C(O)C1O` (stereo partly drawn) showed an MIC above 80 µg/mL.

The compound `CCC[C@H]1CCN[C@@H](C(=O)NC(C(C)Cl)C2OC(SC)C(O)C(O)C2O)C1` (stereo partly drawn) came in with an MIC above 25 µg/mL.

In the case of `CCCCCC[C@@H]1CCN(C)[C@H](C(=O)NC(C(C)Cl)C2OC(SC)C(O)C(O)C2O)C1` (stereo partly drawn), the lowest concentration to inhibit growth (MIC) was 0.3 µg/mL (≈ 0.624 µM).

Regarding `CCCCCCCCc1ccnc(C(=O)NC(C(C)Cl)C2OC(SC)C(O)C(O)C2O)c1` (stereo not drawn), the MIC was above 10 µg/mL.

Turning to `CSC1OC(C(NC(=O)[C@@H]2CC3CCN2CC3)C(C)Cl)C(O)C(O)C1O` (stereo partly drawn), the minimum inhibitory concentration (MIC) was above 100 µg/mL.

`CSC1OC(C(NC(=O)[C@@H]2CCCNC2)C(C)Cl)C(O)C(O)C1O` (stereo partly drawn) yielded an MIC above 80 µg/mL.

`CC[C@H]1CCC[C@@H](C(=O)NC(C(C)Cl)C2OC(SC)C(O)C(O)C2O)N1` (stereo partly drawn): the MIC was above 25 µg/mL.

On to `CC[C@H]1CCN(C)[C@@H](C(=O)NC(C(C)Cl)C2OC(SC)C(O)C(O)C2O)C1` (stereo partly drawn), for which the minimal inhibitory concentration (MIC) is above 100 µg/mL.

The compound `CSC1OC(C(NC(=O)[C@H]2CCCCCN2)C(C)Cl)C(O)C(O)C1O` (stereo partly drawn) had an MIC above 100 µg/mL.

Regarding `CSC1OC(C(NC(=O)[C@@H]2CCC[C@H](C)N2)C(C)Cl)C(O)C(O)C1O` (stereo partly drawn), the minimum inhibitory concentration (MIC) is above 25 µg/mL.

As to `CC[C@H]1CC[C@@H](C(=O)NC(C(C)Cl)C2OC(SC)C(O)C(O)C2O)NC1` (stereo partly drawn), the MIC was determined as 2 µg/mL (≈ 4.87 µM).

With `CCCCCCCC[C@@H]1CCN[C@H](C(=O)NC(C(C)Cl)C2OC(SC)C(O)C(O)C2O)C1` (stereo partly drawn), the minimal inhibitory concentration (MIC) was determined as 0.3 µg/mL (≈ 0.606 µM).
